# Measured values from ChEMBL document CHEMBL2086296, “Synthesis of novel quinoline-2-one based chalcones of potential anti-tumor activity” (Eur J Med Chem, 2012).
# Assays:
# MOLT-4 = assay: Cytotoxicity against human MOLT4 cells after 24 hrs by SRB assay; format: functional; settings: MOLT-4, 24 h
# Method in brief: (§1)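 NCI 60-line screen. Cells in RPMI 1640 with 5% FBS and 2 mM L-glutamine, seeded at 5,000–40,000 cells/well by doubling time, then incubated 24 h at 37 °C, 5% CO2 before dosing. Time-zero plates fixed with TCA at drug addition. DMSO stocks diluted in medium with gentamicin to five concentrations, […]. Protein read by SRB staining. GI50, TGI and LC50 derived relative to control and time-zero.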
# EKVX [1] = assay: (§2) Cytotoxicity against human EKVX cells after 24 hrs by SRB assay; format: functional; method in brief: as §1
# HOP-62 = assay: Cytotoxicity against human HOP62 cells after 24 hrs by SRB assay; format: functional; settings: HOP-62, 24 h; method in brief: as §1
# NCI-H226 = assay: Cytotoxicity against human NCI-H226 cells after 24 hrs by SRB assay; format: functional; settings: NCI-H226, 24 h; method in brief: as §1
# NCI-H522 = assay: Cytotoxicity against human NCI-H522 cells after 24 hrs by SRB assay; format: functional; settings: NCI-H522, 24 h; method in brief: as §1
# A549 = assay: Cytotoxicity against human A549 cells after 24 hrs by SRB assay; format: functional; settings: A549, 24 h; method in brief: as §1
# SW-620 = assay: Cytotoxicity against human SW620 cells after 24 hrs by SRB assay; format: functional; settings: SW-620, 24 h
# Method in brief: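 NCI 60-cell screen. Cells are grown in RPMI 1640 with 5% FBS and 2 mM L-glutamine and seeded at 5,000–40,000 cells/well according to doubling time. They are preincubated 24 h at 37 °C in 5% CO2, and Tz plates are TCA-fixed at drug addition. Drug stock is in DMSO, diluted in medium with gentamicin, and tested at five concentrations (100, 10, 1.0, 0.1, […]). Protein is read by SRB staining. GI50, TGI and LC50 are derived relative to time-zero and control wells.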
# HCC 2998 [2] = assay: (§3) Cytotoxicity against human HCC2998 cells after 24 hrs by SRB assay; format: functional; settings: HCC 2998, 24 h; method in brief: as §1
# SF-268 = assay: Cytotoxicity against human SF268 cells after 24 hrs by SRB assay; format: functional; settings: SF-268, 24 h; method in brief: as §1
# LOX IMVI [3] = assay: (§4) Cytotoxicity against human LOXIMVI cells after 24 hrs by SRB assay; format: functional; method in brief: as §1
# SK-MEL-5 = assay: Cytotoxicity against human SK-MEL-5 cells after 24 hrs by SRB assay; format: functional; settings: SK-MEL-5, 24 h; method in brief: as §1
# SK-MEL-2 [4] = assay: (§5) Cytotoxicity against human SK-MEL-2 cells after 24 hrs by SRB assay; format: functional; settings: SK-MEL-2, 24 h; method in brief: as §1
# OVCAR-8 = assay: Cytotoxicity against human OVCAR8 cells after 24 hrs by SRB assay; format: functional; settings: OVCAR-8, 24 h; method in brief: as §1
# OVCAR-5 = assay: Cytotoxicity against human OVCAR5 cells after 24 hrs by SRB assay; format: functional; settings: OVCAR-5, 24 h; method in brief: as §1
# CAKI-1 [5] = assay: (§6) Cytotoxicity against human CAKI-1 cells after 24 hrs by SRB assay; format: functional; settings: CAKI-1, 24 h; method in brief: as §1
# MCF7 = assay: Cytotoxicity against human MCF7 cells after 24 hrs by SRB assay; format: functional; settings: MCF7, 24 h; method in brief: as §1
# SR = assay: Cytotoxicity against human SR cells after 24 hrs by SRB assay; format: cell-based
# Method in brief: (§7)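 NCI 60-cell-line screen: cells grown in RPMI 1640 with 5% FBS and 2 mM L-glutamine, seeded at 5,000–40,000 cells/well by doubling time, and preincubated 24 h at 37 °C in 5% CO2. Time-zero plates were TCA-fixed. DMSO stocks were diluted in medium with gentamicin to five concentrations (100, 10, 1.0, 0.1, […]). Protein was read by SRB, and GI50, TGI and LC50 were derived against time-zero.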
# CCRF-CEM = assay: Cytotoxicity against human CCRF-CEM cells after 24 hrs by SRB assay; format: cell-based
# Method in brief: (§8)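 NCI 60-cell screen. Cells grown in RPMI 1640 with 5% FBS and 2 mM L-glutamine, seeded at 5,000–40,000 cells/well, preincubated 24 h at 37 °C in 5% CO2. Drug stock in DMSO, diluted in medium with gentamicin; five final concentrations, 100, 10, 1.0, 0.1 and […]. Time-zero plates were TCA-fixed. Protein read by SRB staining; GI50, TGI and LC50 taken relative to time-zero.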
# HL-60 = assay: Cytotoxicity against human HL60 cells after 24 hrs by SRB assay; format: cell-based; settings: hl-60, 24 h; method in brief: as §8
# EKVX [6] = assay: as §2; format: cell-based; method in brief: as §8
# HCT-116 = assay: Cytotoxicity against human HCT116 cells after 24 hrs by SRB assay; format: cell-based; settings: hct-116, 24 h; method in brief: as §8
# HCT-15 = assay: Cytotoxicity against human HCT15 cells after 24 hrs by SRB assay; format: cell-based; settings: hct-15, 24 h; method in brief: as §8
# HT-29 = assay: Cytotoxicity against human HT-29 cells after 24 hrs by SRB assay; format: cell-based; settings: ht-29, 24 h; method in brief: as §8
# KM12 = assay: Cytotoxicity against human KM12 cells after 24 hrs by SRB assay; format: cell-based; settings: km12, 24 h; method in brief: as §8
# HCC 2998 [7] = assay: as §3; format: cell-based; settings: hcc 2998, 24 h; method in brief: as §8
# LOX IMVI [8] = assay: as §4; format: cell-based; method in brief: as §8
# SK-MEL-2 [9] = assay: as §5; format: cell-based; settings: sk-mel-2, 24 h; method in brief: as §8
# OVCAR-3 = assay: Cytotoxicity against human OVCAR3 cells after 24 hrs by SRB assay; format: cell-based; settings: ovcar-3, 24 h; method in brief: as §8
# ACHN = assay: Cytotoxicity against human ACHN cells after 24 hrs by SRB assay; format: cell-based; method in brief: as §8
# CAKI-1 [10] = assay: as §6; format: cell-based; settings: caki-1, 24 h; method in brief: as §8
# RXF 393 = assay: Cytotoxicity against human RXF393 cells after 24 hrs by SRB assay; format: cell-based; settings: rxf 393, 24 h; method in brief: as §8
# MDA-MB-231 = assay: Cytotoxicity against human MDA-MB-231 cells after 24 hrs by SRB assay; format: cell-based; settings: mda-mb-231, 24 h; method in brief: as §8
# T47D = assay: Cytotoxicity against human T47D cells after 24 hrs by SRB assay; format: cell-based; method in brief: as §7
# [11] = Cytotoxicity against human Hs 578T cells after 24 hrs by SRB assay; format: cell-based; method in brief: as §8
# OVCAR-4 = assay: Cytotoxicity against human OVCAR4 cells after 24 hrs by SRB assay; format: functional; settings: OVCAR-4, 24 h; method in brief: as §1
# 786-0 [12] = assay: (§9) Cytotoxicity against human 786-0 cells after 24 hrs by SRB assay; format: functional; settings: 786-0, 24 h; method in brief: as §1
# SK-OV-3 = assay: Cytotoxicity against human SKOV3 cells after 24 hrs by SRB assay; format: cell-based; settings: sk-ov-3, 24 h; method in brief: as §7
# 786-0 [13] = assay: as §9; format: cell-based; settings: 786-0, 24 h; method in brief: as §8
compound,measurement,setting,value
O=C(/C=C/c1cc2ccccc2[nH]c1=O)c1ccc(O)cc1,GI50,MOLT-4,3.04 µM
same,TGI,MOLT-4,9.91 µM
same,GI50,EKVX [1],13.4 µM
same,TGI,EKVX [1],27.2 µM
same,GI50,HOP-62,2.62 µM
same,TGI,HOP-62,8.17 µM
same,GI50,NCI-H226,3.29 µM
same,TGI,NCI-H226,10.9 µM
same,GI50,NCI-H522,1.7 µM
same,TGI,NCI-H522,3.29 µM
same,GI50,A549,2.73 µM
same,TGI,A549,11.8 µM
same,GI50,SW-620,1.89 µM
same,TGI,SW-620,4.45 µM
same,GI50,HCC 2998 [2],4.13 µM
same,TGI,HCC 2998 [2],22.3 µM
same,GI50,SF-268,3.76 µM
same,TGI,SF-268,23.3 µM
same,GI50,LOX IMVI [3],2.47 µM
same,TGI,LOX IMVI [3],12.7 µM
same,GI50,SK-MEL-5,3.98 µM
same,TGI,SK-MEL-5,13.3 µM
same,GI50,SK-MEL-2 [4],4.13 µM
same,TGI,SK-MEL-2 [4],13.6 µM
same,GI50,OVCAR-8,3.23 µM
same,TGI,OVCAR-8,21.1 µM
same,GI50,OVCAR-5,3.2 µM
same,TGI,OVCAR-5,12.8 µM
same,GI50,CAKI-1 [5],4.71 µM
same,TGI,CAKI-1 [5],> 100 µM
same,GI50,MCF7,3.49 µM
same,TGI,MCF7,16.8 µM
same,LC50,SR,> 100 µM
same,LC50,CCRF-CEM,> 100 µM
same,LC50,HL-60,> 100 µM
same,LC50,EKVX [6],55.2 µM
same,LC50,HCT-116,9.91 µM
same,LC50,HCT-15,> 100 µM
same,LC50,HT-29,41.4 µM
same,LC50,KM12,15.4 µM
same,LC50,HCC 2998 [7],59.6 µM
same,LC50,LOX IMVI [8],> 100 µM
same,LC50,SK-MEL-2 [9],48.3 µM
same,LC50,OVCAR-3,35 µM
same,LC50,ACHN,34 µM
same,LC50,CAKI-1 [10],> 100 µM
same,LC50,RXF 393,6.33 µM
same,LC50,MDA-MB-231,> 100 µM
same,LC50,T47D,79.6 µM
same,LC50,[11],> 100 µM
O=C(/C=C/c1cc2ccccc2[nH]c1=O)/C=C/c1cc2ccccc2[nH]c1=O,GI50,MOLT-4,2.27 µM
same,TGI,MOLT-4,> 100 µM
same,GI50,EKVX [1],2.61 µM
same,TGI,EKVX [1],> 100 µM
same,GI50,HOP-62,3.65 µM
same,TGI,HOP-62,> 100 µM
same,GI50,NCI-H226,2.77 µM
same,TGI,NCI-H226,8.01 µM
same,GI50,NCI-H522,2.52 µM
same,GI50,A549,0.764 µM
same,GI50,SW-620,1 µM
same,TGI,SW-620,3.92 µM
same,GI50,HCC 2998 [2],0.839 µM
same,TGI,HCC 2998 [2],2.22 µM
same,GI50,SF-268,3.75 µM
same,TGI,SF-268,> 100 µM
same,GI50,LOX IMVI [3],0.134 µM
same,TGI,LOX IMVI [3],0.352 µM
same,GI50,SK-MEL-5,5.63 µM
same,TGI,SK-MEL-5,> 100 µM
same,GI50,SK-MEL-2 [4],> 100 µM
same,TGI,SK-MEL-2 [4],> 100 µM
same,GI50,OVCAR-4,2.06 µM
same,TGI,OVCAR-4,> 100 µM
same,GI50,OVCAR-8,2.6 µM
same,TGI,OVCAR-8,> 100 µM
same,GI50,CAKI-1 [5],2.36 µM
same,TGI,CAKI-1 [5],> 100 µM
same,GI50,786-0 [12],2.75 µM
same,TGI,786-0 [12],6.82 µM
same,GI50,MCF7,0.327 µM
same,TGI,MCF7,> 100 µM
same,LC50,SR,> 100 µM
same,LC50,CCRF-CEM,> 100 µM
same,LC50,HL-60,> 100 µM
same,LC50,EKVX [6],> 100 µM
same,LC50,HCT-116,> 100 µM
same,LC50,HCT-15,> 100 µM
same,LC50,KM12,5.12 µM
same,LC50,HCC 2998 [7],5.25 µM
same,LC50,SK-MEL-2 [9],> 100 µM
same,LC50,OVCAR-3,> 100 µM
same,LC50,SK-OV-3,> 100 µM
same,LC50,ACHN,> 100 µM
same,LC50,CAKI-1 [10],> 100 µM
same,LC50,RXF 393,7.73 µM
same,LC50,786-0 [13],> 100 µM
same,LC50,MDA-MB-231,> 100 µM
same,LC50,T47D,> 100 µM
